Bioassay records (PubChem)
HTRA1 inh = HTRA1 serine protease inhibitors, primary screen, biochemical, fluorescence polarization, HTS. 340,000 compounds, 0.5% hits. Q92743. inhibition, % at 5.96 µM. recombinant HTRA1, FP-rhodamine activity-based probe; in the data active = inhibition above about 36%;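 note: 0% = enzyme with DMSO and 100% = wells lacking enzyme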
Target sequence (Q92743 whole entry, looked up): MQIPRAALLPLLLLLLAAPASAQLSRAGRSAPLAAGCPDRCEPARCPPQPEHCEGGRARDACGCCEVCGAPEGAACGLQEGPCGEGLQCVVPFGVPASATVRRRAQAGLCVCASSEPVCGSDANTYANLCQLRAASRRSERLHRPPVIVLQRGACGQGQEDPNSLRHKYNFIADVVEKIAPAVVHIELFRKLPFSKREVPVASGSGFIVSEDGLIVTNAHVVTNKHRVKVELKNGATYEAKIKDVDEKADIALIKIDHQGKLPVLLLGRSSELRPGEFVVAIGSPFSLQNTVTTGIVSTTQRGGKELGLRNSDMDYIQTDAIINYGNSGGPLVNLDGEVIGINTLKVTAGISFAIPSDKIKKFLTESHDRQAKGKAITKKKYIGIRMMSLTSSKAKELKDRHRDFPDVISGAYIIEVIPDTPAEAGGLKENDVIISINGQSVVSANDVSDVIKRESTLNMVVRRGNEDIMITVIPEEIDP
mABHD4 FP = ABHD4 inhibitors, primary screen, biochemical, fluorescence polarization, mouse; inhibition, % at 8.92 µM; (Lyso)-N-acylphosphatidylethanolamine lipase (Mus musculus), Q8VD66; purified mABHD4, FP-Rh probe fluorescence polarization; 370,000 compounds, 0.54% hits;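 active = inhibition exceeding the mean over every tested compound plus 3 SD, cut at about 30% in these data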;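 note: 0% = plate median of compound wells and 100% = S159A mutant with DMSO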
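Test system: mABHD4 protein; Read-out basis: % inhibition; Incubation: 45 min + 60 min at 25 °C; Repeats: single replicate; Technique: fluorescence polarization with parallel and perpendicular emission, 525/598 nm; Compound: 8.92 µM, single dose; Benchmarks: full inhibition S159A mutant plus DMSO, zero as sample-well median.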
PRMT1 inh = PRMT1 methyltransferase inhibitors, primary screen, biochemical, fluorescence polarization; inhibition, % at 2.79 µM; Protein arginine N-methyltransferase 1 (Homo sapiens), Q99873; 370,000 compounds, 1.3% hits; recombinant PRMT1, activity-based probe fluorescence polarization;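 active = inhibition above about 21% made by adding two undisclosed values, limit read from the data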
TCR CD3 inh = inhibitors of human TCR-CD3 interaction, primary screen, biochemical, fluorescence, TAMRA-labeled TCR probe; inhibition, % at 9.4 µM; 360,000 compounds, 0.37% hits; AID 651800, 2012;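 note: recombinant mutant TCR 2C K166C tagged with TAMRA read by polarization; 0% = receptor in buffer alone and 100% = receptor with positive control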
SIAE inh = human SIAE inhibitors, primary screen, biochemical, fluorescence polarization, FP-Rh probe, 1536-well HTS. Sialate O-acetylesterase (Homo sapiens), Q9HAT2. SIAE FP-Rh probe binding. inhibition, % at 9.66 µM. 370,000 compounds, 0.69% hits;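 active = inhibition above a cutoff: mean of compounds within the control limits plus 3 SD of those, cut at about 17% in these data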;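 note: 0% = plate median of compound wells and 100% = probe without SIAE protein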
BSA probe FL = compounds interfering with TAMRA-BSA probe, counter-screen for TCR-CD3 interaction inhibitor project, biochemical, fluorescence, TAMRA-labeled BSA. shares compounds with TCR CD3 inh. TAMRA-labeled BSA probe fluorescence counterscreen. inhibition, % at 9.4 µM. 1,200 compounds, 10% hits. AID 652035, 2013; in the data active = inhibition above about 23%;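 note: 0% = buffer low control and 100% = reference high control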
TCR-CD3 inh conf = TCR-CD3 interaction inhibitors, retest, confirmation, biochemical, fluorescence, TAMRA-labeled TCR probe. shares compounds with TCR CD3 inh. TAMRA-labeled TCR probe fluorescence binding assay. 1,200 compounds, 48% hits. inhibition, % at 9.4 µM. AID 652036, 2013
Starred values were filed as active, the others as inactive; x = no result given. The list is not random: actives were taken first. Their share in the collection is about 2.6%. Cut-off read from the data, not from the text of the source, unless noted: active = inhibition above about 19%; inactive = the rest.

SMILES	HTRA1 inh	mABHD4 FP	PRMT1 inh	TCR CD3 inh	SIAE inh	BSA probe FL	TCR-CD3 inh conf
COC(=O)c1sccc1NC(=O)Nc1ccc(Cl)c(Cl)c1	-14	-23	2	34*	-23	3	7
CC(C)c1ccc(NC2CCCN(C(=O)CCn3cnnn3)C2)cc1 (stereo unspecified)	6	4	0	13	15	x	x
CCOc1ccccc1NC(=O)C(=O)N/N=C/c1cc(Br)ccc1O	14	14	-3	28*	1	-10	21*
Cc1ccc(C(=O)NNC(=O)c2ccccc2O)cc1S(=O)(=O)N1CCCCC1	25	12	5	24*	1	-4	23*
Cn1c(=O)c(-c2cc(=O)[nH][nH]2)c(O)c2ccccc21	x	13	3	19*	5	-9	17
COc1ccc(/C=C/C(=O)NC(=S)NNC(=O)c2cccnc2)cc1OC	4	10	-2	27*	1	-7	18
CCOC(=O)c1c(S(=O)(=O)N2CCN(c3ccc(F)cc3)CC2)c(C)n(C)c1C	-1	-3	-3	2	3	x	x
CN(C)c1ccc(C2NC(=O)c3ccccc3N2)cc1 (stereo unspecified)	7	-2	-3	-6	17	x	x
COc1cccc(C2NC(=S)N(Cc3ccccc3)C(C)=C2C(C)=O)c1 (stereo unspecified)	x	0	7	2	-1	x	x
Cc1nc(S/C(=C/c2ccc(-c3cc(Cl)ccc3C)o2)C(=O)O)n[nH]1	21	10	0	3	6	x	x
O=C(O)C1CCCCC1C(=O)Nc1ccc(S(=O)(=O)N2CCCCC2)cc1 (stereo unspecified)	4	-8	9	-6	2	x	x
Cc1ccc(-c2csc3ncnc(N4CCN(S(=O)(=O)c5ccc(C#N)cc5)CC4)c23)cc1	-2	-1	-3	-4	-5	x	x
Cc1cc(C)c(S(=O)(=O)NCc2csc(C)n2)c(C)c1	1	4	-4	8	1	x	x
CN1N=C(N)c2cn(C3OC(COP(=O)(O)O)C(O)C3O)c3ncnc1c23 (stereo unspecified)	2	2	-1	7	6	x	x
C/C(=N\NC(=O)CCc1ccccc1)C1C(=O)c2ccccc2C1=O	13	20	1	19*	3	-6	5
O=C(O)c1cc(Cl)ccc1-c1ccc(/C=C/c2cc(C(F)(F)F)[nH]c(=O)n2)o1	2	-8	3	19*	-5	2	3
Cc1ccc(Cn2ccsc2=NC(=O)COC(=O)c2ccc(NC(=O)CC#N)cc2)cc1	-49	2	0	27*	-14	8	6
CC1CCCCN1C(=O)CSc1nnc(-c2ccccc2O)o1 (stereo unspecified)	21	2	-2	27*	9	13	21*
CS(=O)(=O)N1CCN(C(=O)Cc2ccc(Br)cc2)CC1	2	3	2	0	-3	x	x
COc1cc(/C=N/NC(=O)COc2ccc(Cl)cc2)ccc1OS(=O)(=O)c1ccc(C)cc1	-75	-41	-2	57*	1	13	36*
Cc1ccc(C)c(NC(=O)NNC(=O)c2cc3ccccc3cc2O)c1	32	-6	-1	22*	6	-8	18
O=C(C1CCCCCC1)N1CC[C@@H](N2CCC(O)CC2)[C@H](O)C1	5	-1	-4	3	3	x	x
NC(=S)Nc1cc2ccccc2c2ccccc12	-10	1	1	1	12	x	x
Cc1ccc(C(=O)Nc2cccc([N+](=O)[O-])c2)cc1S(=O)(=O)Nc1ccc(NC(=O)c2ccccc2)cc1	-88	-98	0	30*	-50	10	23*
CCOC(=O)C1CCCN(S(=O)(=O)c2cc3c(cc2Br)CCN3C(=O)CC)C1 (stereo unspecified)	x	-3	-2	x	2	x	x
SMILES	HTRA1 inh	mABHD4 FP	PRMT1 inh	TCR CD3 inh	SIAE inh	BSA probe FL	TCR-CD3 inh conf
COc1cccc(C(=O)NNC(=O)c2ccc3ccccc3c2O)c1	8	5	11	40*	1	-7	36*
CC1(C)CC2CC(C)(CN2S(=O)(=O)c2ccc(C(=O)Nc3cccc(S(=O)(=O)N4CCOCC4)c3)cc2)C1 (stereo unspecified)	-66	-84	-2	35*	-92	5	29*
O=C(N/N=C/c1ccc(O)c(Br)c1)c1cc2c(ccc3ccccc32)o1	-4	-3	-3	-12	1	x	x
CC(=O)C1=C(C)N(Cc2ccc(Br)cc2)C(=S)NC1c1cccc(Cl)c1 (stereo unspecified)	x	-19	-2	-2	-17	x	x
CC1CCCN(C(=O)COC(=O)c2cc(-c3cccs3)nn2-c2ccccc2)C1 (stereo unspecified)	-11	2	-3	0	-2	x	x
CC(=O)C1=C(C)N(Cc2ccc(Br)cc2)C(=S)NC1c1cccc(Br)c1 (stereo unspecified)	x	-17	0	0	-16	x	x
COCCCN1C(=O)C(CC(=O)NC2CCCCC2)CC(C(=O)N2CCOCC2)=C1C (stereo unspecified)	0	4	-3	-2	2	x	x
O=C(Nc1cc([N+](=O)[O-])ccc1C(=O)NCCN1CCOCC1)c1ccccc1	0	13	2	8	4	x	x
O=C1CC(c2ccc(O)c(O)c2)Oc2c1ccc(O)c2O (stereo unspecified)	34	28	37*	28*	11	-23	33*
COc1ccc2[nH]c(=O)cc(C(=O)O)c2c1	3	7	-1	4	7	x	x
O=C(NNC(=O)c1ccccc1O)c1ccc(S(=O)(=O)Nc2ccccc2)cc1	13	10	-4	29*	12	-19	9
C[C@]12c3[nH]c4ccc(Cl)cc4c3CCN1C(=O)[C@@H](CC(=O)NCCN1CCOCC1)C[C@@H]2C(=O)N1CCCCC1	3	4	0	36*	-3	3	2
CCOC(=O)CCS(=O)(=O)c1nc(-c2ccccc2)cc(C(F)(F)F)n1	-13	x	x	x	x	x	x
O=c1[nH]c(C(Cl)Cl)nc2sc3c(c12)CCN(Cc1ccccc1)C3	6	-5	3	25*	-4	-4	15
Cc1ccccc1OCC(=O)OCC(=O)NCc1ccccc1Cl	2	-8	-1	1	-4	x	x
